We go through seven molecules from publication PMC4289021 (Nature, 2014).

Experiment [1] deals with full-length RNF146 or RNF146(RING-WWE). As to the kind of experiment: E2~Ub/lysine reactivity assay with UbcH5. In kind it is biochemical, human. To be noted: ligand added to full-length RNF146 or RING-WWE fragment, not RING-only construct. The procedure, abridged: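 Mouse RNF146(RING-WWE) (residues 30–183), made from a GST-tagged construct with TEV cleavage, or His6-T7-tagged full-length RNF146. UbcH5~Ub was charged by wheat E1 (1.5 μM) with 100 μM E2, 200 μM K0 Ub, 2.5 mM MgCl2 and 2 mM ATP in PBS at 37 °C for 30 min, then SEC-purified. Final: 25 μM E2, 4 or 8 μM E3, ± iso-ADPr. Started with 40 mM L-lysine at 35 °C; sampled 1–15 min; non-reducing SDS-PAGE, Coomassie/Oriole stain.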

Experiment [2] has as its target T1, TNKS(5ARC) (human, UniProt O95271 173-961).
T1 sequence (looked up): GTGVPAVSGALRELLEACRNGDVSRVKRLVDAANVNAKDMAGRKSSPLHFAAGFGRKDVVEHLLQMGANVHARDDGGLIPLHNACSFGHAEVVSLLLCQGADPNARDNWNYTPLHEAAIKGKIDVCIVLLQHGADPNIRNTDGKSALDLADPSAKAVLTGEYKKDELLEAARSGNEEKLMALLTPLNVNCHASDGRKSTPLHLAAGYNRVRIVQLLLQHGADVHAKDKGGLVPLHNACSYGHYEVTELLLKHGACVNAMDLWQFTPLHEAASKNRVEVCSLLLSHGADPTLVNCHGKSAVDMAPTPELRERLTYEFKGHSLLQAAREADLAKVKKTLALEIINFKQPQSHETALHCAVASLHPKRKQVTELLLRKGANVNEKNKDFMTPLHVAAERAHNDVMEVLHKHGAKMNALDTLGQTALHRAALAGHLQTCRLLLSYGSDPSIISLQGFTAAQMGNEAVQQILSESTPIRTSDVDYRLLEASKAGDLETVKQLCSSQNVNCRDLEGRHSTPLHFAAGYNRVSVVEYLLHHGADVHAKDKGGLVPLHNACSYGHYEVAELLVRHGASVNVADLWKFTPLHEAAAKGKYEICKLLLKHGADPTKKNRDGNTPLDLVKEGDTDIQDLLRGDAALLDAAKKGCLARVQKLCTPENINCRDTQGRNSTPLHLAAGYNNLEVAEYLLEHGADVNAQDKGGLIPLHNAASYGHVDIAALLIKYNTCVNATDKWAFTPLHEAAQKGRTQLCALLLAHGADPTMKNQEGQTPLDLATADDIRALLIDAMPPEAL
As to the kind of experiment: pull-down.

Experiment [3] addresses T2, Full-length mouse tankyrase-1 (mouse, UniProt Q6PFX9 1-1320).
T2 sequence (looked up): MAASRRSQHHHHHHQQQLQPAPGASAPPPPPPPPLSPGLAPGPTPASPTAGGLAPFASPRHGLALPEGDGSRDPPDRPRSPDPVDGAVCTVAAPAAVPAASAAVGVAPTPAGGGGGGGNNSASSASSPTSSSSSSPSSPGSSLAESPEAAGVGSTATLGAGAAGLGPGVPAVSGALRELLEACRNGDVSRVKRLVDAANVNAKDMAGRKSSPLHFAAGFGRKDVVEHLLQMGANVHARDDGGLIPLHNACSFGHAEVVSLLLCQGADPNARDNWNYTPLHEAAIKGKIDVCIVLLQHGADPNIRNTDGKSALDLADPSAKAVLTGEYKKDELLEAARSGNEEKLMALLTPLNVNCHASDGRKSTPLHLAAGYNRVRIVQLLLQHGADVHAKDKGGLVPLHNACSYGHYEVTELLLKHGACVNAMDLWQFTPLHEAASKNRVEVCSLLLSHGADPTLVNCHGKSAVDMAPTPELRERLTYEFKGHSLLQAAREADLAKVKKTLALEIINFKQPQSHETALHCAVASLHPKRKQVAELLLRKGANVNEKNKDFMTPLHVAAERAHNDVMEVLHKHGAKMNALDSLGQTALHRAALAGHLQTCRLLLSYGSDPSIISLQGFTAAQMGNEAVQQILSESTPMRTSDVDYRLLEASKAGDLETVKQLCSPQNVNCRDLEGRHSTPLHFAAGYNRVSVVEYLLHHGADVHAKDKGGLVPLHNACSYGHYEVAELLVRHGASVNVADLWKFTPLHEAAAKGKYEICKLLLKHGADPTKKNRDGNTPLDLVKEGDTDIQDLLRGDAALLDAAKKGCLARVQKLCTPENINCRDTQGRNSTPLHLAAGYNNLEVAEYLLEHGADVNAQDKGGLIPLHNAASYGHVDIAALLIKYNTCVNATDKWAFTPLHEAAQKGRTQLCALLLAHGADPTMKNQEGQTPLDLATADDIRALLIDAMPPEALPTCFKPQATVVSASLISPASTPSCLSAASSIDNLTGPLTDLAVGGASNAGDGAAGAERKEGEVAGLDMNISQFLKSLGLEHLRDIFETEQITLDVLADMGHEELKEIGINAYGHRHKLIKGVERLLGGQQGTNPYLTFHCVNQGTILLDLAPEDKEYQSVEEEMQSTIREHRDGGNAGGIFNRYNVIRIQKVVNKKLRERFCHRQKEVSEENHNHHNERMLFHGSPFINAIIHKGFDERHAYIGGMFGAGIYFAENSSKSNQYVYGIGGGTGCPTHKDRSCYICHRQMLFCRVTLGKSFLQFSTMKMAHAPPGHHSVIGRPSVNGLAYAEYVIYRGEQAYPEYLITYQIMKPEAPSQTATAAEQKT
Kind of experiment: pull-down.

Experiment [4] addresses T1, TNKS(5ARC). As to the kind of experiment: SEC-MALS. (In general: In gel filtration, larger molecules generally elute earlier.)

poly(ADP-ribose) [PAR]: the “activation of Ub transfer from UbcH5~Ub to lysine” value in experiment [1] is “robust activation”.

B1: GST-RNF146 G337V/G338V (natural protein, human, UniProt Q9NTX7-2 1-358, looked up)
chain: MAGCGEIDHSINMLPTNRKANESCSNTAPSLTVPECAICLQTCVHPVSLPCKHVFCYLCVKGASWLGKRCALCRQEIPEDFLDKPTLLSPEELKAASRGNGEYAWYYEGRNGWWQYDERTSRELEDAFSKGKKNTEMLIAGFLYVADLENMVQYRRNEHGRRRKIKRDIIDIPKKGVAGLRLDCDANTVNLARESSADGADSVSAQSGASVQPLVSSVRPLTSVDGQLTSPATPSPDASTSLEDSFAHLQLSGDNTAERSHRGEGEEDHESPSSGRVPAPDTSIEETESDASSDSEDVSAVVAQHSLTQQRLLVSNANQTVPDRSDRSGTDRSVAGVVTVSVSVRSRRPDGQCTVTEV
Take B1: the binding result with TNKS(5ARC) [2] is given as “binds”.

B2: GST-RNF146 G199V (natural protein, human, UniProt Q9NTX7-2 1-358, looked up)
chain: MAGCGEIDHSINMLPTNRKANESCSNTAPSLTVPECAICLQTCVHPVSLPCKHVFCYLCVKGASWLGKRCALCRQEIPEDFLDKPTLLSPEELKAASRGNGEYAWYYEGRNGWWQYDERTSRELEDAFSKGKKNTEMLIAGFLYVADLENMVQYRRNEHGRRRKIKRDIIDIPKKGVAGLRLDCDANTVNLARESSADVADSVSAQSGASVQPLVSSVRPLTSVDGQLTSPATPSPDASTSLEDSFAHLQLSGDNTAERSHRGEGEEDHESPSSGRVPAPDTSIEETESDASSDSEDVSAVVAQHSLTQQRLLVSNANQTVPDRSDRSGTDRSVAGGGTVSVSVRSRRPDGQCTVTEV
For the molecule B2, the binding result in the experiment with TNKS(5ARC) [2] was “binds”.

B3: GST-RNF146-R163A (natural protein, human, UniProt Q9NTX7-2 1-358, looked up)
chain: MAGCGEIDHSINMLPTNRKANESCSNTAPSLTVPECAICLQTCVHPVSLPCKHVFCYLCVKGASWLGKRCALCRQEIPEDFLDKPTLLSPEELKAASRGNGEYAWYYEGRNGWWQYDERTSRELEDAFSKGKKNTEMLIAGFLYVADLENMVQYRRNEHGRRAKIKRDIIDIPKKGVAGLRLDCDANTVNLARESSADGADSVSAQSGASVQPLVSSVRPLTSVDGQLTSPATPSPDASTSLEDSFAHLQLSGDNTAERSHRGEGEEDHESPSSGRVPAPDTSIEETESDASSDSEDVSAVVAQHSLTQQRLLVSNANQTVPDRSDRSGTDRSVAGGGTVSVSVRSRRPDGQCTVTEV
B3: the binding result in experiment [3] was “binds”.

B4: GST-RNF146 (full-length, wt) (natural protein, human, UniProt Q9NTX7-2 1-358, looked up)
chain: MAGCGEIDHSINMLPTNRKANESCSNTAPSLTVPECAICLQTCVHPVSLPCKHVFCYLCVKGASWLGKRCALCRQEIPEDFLDKPTLLSPEELKAASRGNGEYAWYYEGRNGWWQYDERTSRELEDAFSKGKKNTEMLIAGFLYVADLENMVQYRRNEHGRRRKIKRDIIDIPKKGVAGLRLDCDANTVNLARESSADGADSVSAQSGASVQPLVSSVRPLTSVDGQLTSPATPSPDASTSLEDSFAHLQLSGDNTAERSHRGEGEEDHESPSSGRVPAPDTSIEETESDASSDSEDVSAVVAQHSLTQQRLLVSNANQTVPDRSDRSGTDRSVAGGGTVSVSVRSRRPDGQCTVTEV
B4: the binding result with TNKS(5ARC) [2] is recorded as “binds”.

B5: His6-T7-RNF146 (full-length) (natural protein, human, UniProt Q9NTX7-2 1-358, looked up)
chain: MAGCGEIDHSINMLPTNRKANESCSNTAPSLTVPECAICLQTCVHPVSLPCKHVFCYLCVKGASWLGKRCALCRQEIPEDFLDKPTLLSPEELKAASRGNGEYAWYYEGRNGWWQYDERTSRELEDAFSKGKKNTEMLIAGFLYVADLENMVQYRRNEHGRRRKIKRDIIDIPKKGVAGLRLDCDANTVNLARESSADGADSVSAQSGASVQPLVSSVRPLTSVDGQLTSPATPSPDASTSLEDSFAHLQLSGDNTAERSHRGEGEEDHESPSSGRVPAPDTSIEETESDASSDSEDVSAVVAQHSLTQQRLLVSNANQTVPDRSDRSGTDRSVAGGGTVSVSVRSRRPDGQCTVTEV
With B5, the binding result with TNKS(5ARC) [4] is on record as “binds”.

B6: GST-RNF146(1–205) (domain or fragment, human, UniProt Q9NTX7-2 1-205, looked up)
chain: MAGCGEIDHSINMLPTNRKANESCSNTAPSLTVPECAICLQTCVHPVSLPCKHVFCYLCVKGASWLGKRCALCRQEIPEDFLDKPTLLSPEELKAASRGNGEYAWYYEGRNGWWQYDERTSRELEDAFSKGKKNTEMLIAGFLYVADLENMVQYRRNEHGRRRKIKRDIIDIPKKGVAGLRLDCDANTVNLARESSADGADSVSA
For the molecule B6, the binding result with TNKS(5ARC) [2] is on record as “binds”.
